Results from publication PMC9535927 (The Biochemical journal, 2020).
Where two headings read alike, the source gives them in different places. One block for each compound: values may come before it.

How the values were obtained:
[1] = biological target: T1, rASCT2 (Rattus norvegicus, UniProt D3ZJ25); test: Glutamine uptake fluorescence assay; assay type: cell-based
T1 sequence (D3ZJ25 1-555): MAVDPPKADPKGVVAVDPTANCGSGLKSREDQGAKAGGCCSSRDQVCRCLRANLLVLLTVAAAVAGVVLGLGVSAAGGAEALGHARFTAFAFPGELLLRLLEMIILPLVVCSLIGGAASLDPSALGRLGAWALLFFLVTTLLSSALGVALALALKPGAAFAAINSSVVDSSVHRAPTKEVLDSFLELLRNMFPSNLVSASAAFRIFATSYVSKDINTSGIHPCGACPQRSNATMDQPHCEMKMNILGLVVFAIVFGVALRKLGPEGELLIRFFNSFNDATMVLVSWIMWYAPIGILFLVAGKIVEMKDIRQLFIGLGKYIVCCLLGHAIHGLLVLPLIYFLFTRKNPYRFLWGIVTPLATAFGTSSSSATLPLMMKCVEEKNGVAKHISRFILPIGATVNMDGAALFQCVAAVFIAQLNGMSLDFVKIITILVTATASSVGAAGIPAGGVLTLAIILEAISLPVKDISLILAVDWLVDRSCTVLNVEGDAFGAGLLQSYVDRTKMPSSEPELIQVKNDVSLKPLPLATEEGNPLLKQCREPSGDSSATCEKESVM

[2] = system: ASCT2; assay type: cell-based, rat/human
[3] = biological target: T2, ASCT2 (Homo sapiens, UniProt Q15758); test: Radiotracer flux: 14C BMAA uptake in ASCT2-transfected MDCK-II cell monolayers; assay type: cell-based
T2 sequence (Q15758 1-541): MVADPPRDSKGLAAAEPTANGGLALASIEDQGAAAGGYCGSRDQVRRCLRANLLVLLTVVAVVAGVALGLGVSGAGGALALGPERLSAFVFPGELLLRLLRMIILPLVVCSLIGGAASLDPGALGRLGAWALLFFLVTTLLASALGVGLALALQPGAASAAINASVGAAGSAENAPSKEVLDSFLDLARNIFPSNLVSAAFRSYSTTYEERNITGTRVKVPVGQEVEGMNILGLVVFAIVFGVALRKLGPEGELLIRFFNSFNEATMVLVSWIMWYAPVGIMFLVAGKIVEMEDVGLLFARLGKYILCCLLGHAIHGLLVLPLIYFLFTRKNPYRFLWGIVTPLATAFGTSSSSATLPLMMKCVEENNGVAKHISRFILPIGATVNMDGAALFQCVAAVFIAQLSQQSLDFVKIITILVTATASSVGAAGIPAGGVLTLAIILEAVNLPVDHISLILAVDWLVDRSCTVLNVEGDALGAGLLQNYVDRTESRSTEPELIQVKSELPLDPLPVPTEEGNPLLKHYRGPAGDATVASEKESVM
In short: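 ASCT2-transfected MDCK-II cells grown as monolayers on transwell membranes, assayed 48 h after transfection. After washing, 2 mM 14C BMAA was applied apically for 5 min. Apical and basolateral solutions were then aspirated and both sides washed. Cells were extracted in acetonitrile:water (50:50) and the extract counted by liquid scintillation. Uptake is given as pmol/min/cm2 and compared with non-ASCT2-expressing control cells.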

[4] = Proton ionisation constants; assay type: physicochemical; details: pH 7.4
[5] = cited from earlier work
[6] = biological target: ASCT2; details: read-out: Ki (competes with alanine for the substrate binding site); cited from earlier work
[7] = 2 mM, pH 7.40, intracellular SCN-
[8] = 4 mM (D-2,3-DAP: up to 4 mM), pH 7.40

Structure (SMILES): N[C@@H](COCc1ccccc1)C(=O)O [benzylserine]
decrease in fluorescence emission in the Venus range (glutamine uptake) ([1]; 500 μM glutamine plus 5 mM test compound): 2.70 ± 1.25%

Structure (SMILES): NCC[C@H](N)C(=O)O [L-DAB, L-2,4-diaminobutyric acid]
current elicited on application to ASCT2-expressing cells [2, 7]: produced an inward current, however, with smaller magnitude than that generated by L-DAP

Structure (SMILES): NCCCC[C@H](N)C(=O)O [L-lysine]
current elicited on application to ASCT2-expressing cells [2, 8]: not significantly different from zero

Structure (SMILES): CNC[C@H](N)C(=O)O [BMAA, β-N-Methylamino-L-Alanine]
inward current relative to the maximum anion current induced by L-alanine ([2]; pH 7.40, V = 0 mV): less than 20% | uptake of 14C BMAA ([3]; 2 mM, control cells (non-ASCT2 expressing)): 163 ± 36 pmol/min/cm^2 | transport rate by ASCT2, fold lower than L-glutamine ([3]; if transported at all, inferred from sensitivity of uptake assay): at least 10 fold

Structure (SMILES): NCCC[C@H](N)C(=O)O [L-ornithine]
current elicited on application to ASCT2-expressing cells [2, 8]: not significantly different from zero

decrease in fluorescence emission in the Venus range (glutamine uptake) ([1]; 500 μM glutamine plus 2 mM test compound): 1.00 ± 1.14% | protonation of the α-amino group [4]: 20%
Structure (SMILES): NC[C@H](N)C(=O)O [L-DAP, L-2,3-diaminopropionic acid]
direction of evoked current at low pH ([2]; 2 mM, extracellular pH below 6.50, V = 0 mV): outwardly directed | current elicited on application to ASCT2-expressing cells [2, 7]: elicited an inwardly-directed current | apparent valence from slope of log(Km) vs. voltage ([2]; extracellular 140 mM NaCl, intracellular 130 mM NaSCN, pH 7.4): 0.21 ± 0.04 | pKa of the α-amino group [5]: 6.7

decrease in fluorescence emission in the Venus range (glutamine uptake) ([1]; 500 μM glutamine applied externally alone): 11.2 ± 0.89%
Structure (SMILES): NC(=O)CC[C@H](N)C(=O)O [glutamine]

Structure (SMILES): NC[C@@H](N)C(=O)O [D-2,3-DAP]
current elicited on application to ASCT2-expressing cells [2, 8]: did not produce any current

Structure (SMILES): NC(=O)CCCC(N)C(=O)O (centres unmarked) [homoglutamine]
current elicited on application to ASCT2-expressing cells ([2]; pH 7.4): outward current

Structure (SMILES): O=C(O)[C@@H]1C[C@@H](Cc2ccc(-c3ccccc3)cc2)CN1 [BPP, (R)-γ-(4-biphenylmethyl)-L-proline]
Ki [6]: 3000 nM
